For test [1], the target named is T1, Proteasome assembly chaperone 3 (Homo sapiens) (UniProt Q9BT73).
T1 sequence (whole entry): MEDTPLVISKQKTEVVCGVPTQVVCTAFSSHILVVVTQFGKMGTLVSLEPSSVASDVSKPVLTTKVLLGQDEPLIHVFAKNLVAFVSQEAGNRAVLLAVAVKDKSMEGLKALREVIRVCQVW
Kind of test: Inhibition of N-terminal mKG-labeled PAC3/C-terminal mKG-labeled PAC3 homodimer (unknown origin) protein-protein interaction at 1 uM preincubated for 1 hr with protein followed by another protein addition and measured after 17 hrs by fluorescence based protein-fragment complementation assay relative to control. In outline:
(§1)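 In vitro protein-fragment complementation assay. Compounds were added as DMSO solutions at 10, 1 or 0.1 μM. The decrease in fluorescence intensity was converted to percent inhibition.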

In test [2] the target is T2, PAC1-PAC2 complex (Homo sapiens) (UniProt O95456+Q969U7). Kind of test: Inhibition of N-terminal mKG-labeled PAC1/C-terminal mKG-labeled PAC2 (unknown origin) protein-protein interaction at 10 uM preincubated for 1 hr with protein followed by another protein addition and measured after 17 hrs by fluorescence based protein-fragment complementation assay relative to control. Format: protein-complex assay. The gist of the method:
as §1

Test [3] has as its target T1, Proteasome assembly chaperone 3 (Homo sapiens). As to the kind of experiment: Inhibition of N-terminal mKG-labeled PAC3/C-terminal mKG-labeled PAC3 homodimer (unknown origin) protein-protein interaction at 10 uM preincubated for 1 hr with protein followed by another protein addition and measured after 17 hrs by fluorescence based protein-fragment complementation assay relative to control. In outline:
as §1

The target in test [4] is T2, PAC1-PAC2 complex (Homo sapiens). As to the kind of experiment: Inhibition of N-terminal mKG-labeled PAC1/C-terminal mKG-labeled PAC2 (unknown origin) protein-protein interaction at 1 uM preincubated for 1 hr with protein followed by another protein addition and measured after 17 hrs by fluorescence based protein-fragment complementation assay relative to control. Format: protein-complex assay. The gist of the method:
as §1

Test [5] concerns the target T1, Proteasome assembly chaperone 3 (Homo sapiens). Kind of test: Inhibition of N-terminal mKG-labeled PAC3/C-terminal mKG-labeled PAC3 homodimer (unknown origin) protein-protein interaction at 0.1 uM preincubated for 1 hr with protein followed by another protein addition and measured after 17 hrs by fluorescence based protein-fragment complementation assay relative to control. In outline: as §1

For test [6], the target named is T2, PAC1-PAC2 complex (Homo sapiens). As to the kind of experiment: Inhibition of N-terminal mKG-labeled PAC1/C-terminal mKG-labeled PAC2 (unknown origin) protein-protein interaction at 0.1 uM preincubated for 1 hr with protein followed by another protein addition and measured after 17 hrs by fluorescence based protein-fragment complementation assay relative to control. Format: protein-complex assay. The gist of the method:
as §1

In test [7] the target is T3, Proteasome assembly chaperone 3 (Homo sapiens, UniProt Q9BT73).
T3 sequence (Q9BT73 whole entry): T1 sequence (whole entry)
Kind of test: Inhibition of PAC3 homodimer (unknown origin) protein-protein interaction.

Test [8] addresses T4, PAC1-PAC2 complex (Homo sapiens, UniProt O95456+Q969U7).
T4 sequence (O95456 whole entry): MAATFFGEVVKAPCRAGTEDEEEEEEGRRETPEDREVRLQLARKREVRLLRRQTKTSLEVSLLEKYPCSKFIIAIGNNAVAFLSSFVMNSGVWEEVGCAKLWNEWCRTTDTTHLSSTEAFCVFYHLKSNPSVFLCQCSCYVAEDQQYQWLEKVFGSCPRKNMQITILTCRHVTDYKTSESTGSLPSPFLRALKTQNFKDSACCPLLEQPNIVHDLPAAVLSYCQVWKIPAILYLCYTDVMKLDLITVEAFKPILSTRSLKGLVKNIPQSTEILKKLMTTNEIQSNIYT
T4 sequence (Q969U7 whole entry): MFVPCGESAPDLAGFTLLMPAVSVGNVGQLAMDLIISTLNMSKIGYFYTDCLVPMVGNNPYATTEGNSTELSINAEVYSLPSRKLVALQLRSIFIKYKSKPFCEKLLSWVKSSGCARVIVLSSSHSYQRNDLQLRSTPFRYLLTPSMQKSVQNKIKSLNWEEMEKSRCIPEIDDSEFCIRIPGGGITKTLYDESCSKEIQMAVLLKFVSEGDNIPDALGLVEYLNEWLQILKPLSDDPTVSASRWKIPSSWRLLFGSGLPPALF
As to the kind of experiment: Inhibition of PAC1/PAC2 heterodimer (unknown origin) protein-protein interaction. Format: protein-complex assay.

pIC50: −log10 of the molar value. Some results are limits rather than exact numbers.

For the molecule `COc1c(C)c(OC(=O)c2c(C)c(C)c(OC(=O)CCC(=O)Oc3c(C)c(C)c(C(=O)Oc4c(C)c(C)c(C(=O)O)c(OC)c4C)c(OC)c3C)c(C)c2OC)c(C)c(C)c1C(=O)O`, the inhibition (as a rule, how much of the control response was suppressed) in test [1] was found to be 9%; in test [2], 28%; in test [3], 34%; in test [4], 16%; in test [5], 0%; in test [6] it was 5%.
In the case of `COc1c(C)c(OC(=O)c2c(C)c(C)c(OC(=O)c3c(C)c(Oc4c(C)c(C)c(C(=O)Oc5c(C)c(C)c(C(=O)O)c(OC)c5C)c(OC)c4C)c(O)c(C)c3O)c(C)c2OC)c(C)c(C)c1C(=O)O`, the inhibition turned out to be 94% in test [1], 9% in test [4], 85% in test [5] and 9% in test [6]. The results for the pIC50 in test [7] and in test [8] were 7.70 and less than 3.60, respectively.
Consider `COc1c(C)c(OC(=O)c2c(C)c(C)c(OC(=O)c3c(C)c(C(=O)Oc4c(C)c(C)c(C(=O)Oc5c(C)c(C)c(C(=O)O)c(OC)c5C)c(OC)c4C)c(O)c(C)c3O)c(C)c2OC)c(C)c(C)c1C(=O)O`, for which the inhibition in test [1] turned out to be 17%; in test [2] it was 69%; in test [3], 94%; in test [4] it was 23%; in test [5], 4%; in test [6] it was 21%.
Take `COc1c(C)c(OC(=O)c2c(C)c(C)c(OC(=O)c3c(C)c(C(=O)Oc4c(C)c(C)c(C(=O)Oc5c(C)c(C)c(C(=O)O)c(OC)c5C)c(OC)c4C)c(OC)c(C)c3OC)c(C)c2OC)c(C)c(C)c1C(=O)O`: the inhibition came out at 49% in test [1]; 38% in test [2]; 85% in test [3]; 2% in test [4]; 29% in test [5]; 9% in test [6].
For `COCOC(=O)c1c(C)c(C)c(OC(=O)c2c(C)c(C)c(OCc3cccc(COc4c(C)c(C)c(C(=O)Oc5c(C)c(C)c(C(=O)OCOC)c(OC)c5C)c(OC)c4C)c3Br)c(C)c2OC)c(C)c1OC`, the inhibition was 0% in test [1]; 6% in test [2]; 0% in test [3]; 0% in test [4]; 0% in test [5]; 3% in test [6].
As to `COc1c(C)c(OC(=O)c2ccc(Oc3cccc(C(=O)Oc4c(C)c(C)c(C(=O)Oc5c(C)c(C)c(C(=O)O)c(OC)c5C)c(OC)c4C)c3C)c(C)c2)c(C)c(C)c1C(=O)O`, the inhibition stood at 34% in test [1]; 89% in test [2]; 99% in test [3]; 31% in test [4]; 19% in test [5]; 1% in test [6].
On to `COCOC(=O)c1c(C)c(C)c(OC(=O)c2c(C)c(C)c(OC(=O)c3c(C)c(C(=O)Oc4c(C)c(C)c(C(=O)Oc5c(C)c(C)c(C(=O)OCOC)c(OC)c5C)c(OC)c4C)c(OC)c(C)c3OC)c(C)c2OC)c(C)c1OC`, for which the inhibition in test [1] came out at 5%; in test [2], 1%; in test [3] it was 2%; in test [4] it was 0%; in test [5] it was 12%; in test [6], 3%.
`COc1c(C)c(OC(=O)c2c(C)c(C)c(OCc3cccc(COc4c(C)c(C)c(C(=O)Oc5c(C)c(C)c(C(=O)O)c(OC)c5C)c(OC)c4C)n3)c(C)c2OC)c(C)c(C)c1C(=O)O`: the inhibition in test [1] is 43%; in test [2], 40%; in test [3], 88%; in test [4], 5%; in test [5], 18%; in test [6] it was 9%.
In the case of `COc1c(C)c(OC(=O)c2c(C)c(C)c(OC/C=C/COc3c(C)c(C)c(C(=O)Oc4c(C)c(C)c(C(=O)O)c(OC)c4C)c(OC)c3C)c(C)c2OC)c(C)c(C)c1C(=O)O`, the inhibition in test [1] was found to be 30%; in test [2] it was 68%; in test [3], 94%; in test [4], 16%; in test [5], 7%; in test [6], 5%.
As for `COc1c(C)c(OC(=O)c2c(C)c(C)c(OC[C@H](O)[C@@H](O)COc3c(C)c(C)c(C(=O)Oc4c(C)c(C)c(C(=O)O)c(OC)c4C)c(OC)c3C)c(C)c2OC)c(C)c(C)c1C(=O)O`, the inhibition in test [1] worked out at 17%; in test [2], 39%; in test [3], 53%; in test [4] it was 17%; in test [5] it was 0%; in test [6] it was 5%.
Turning to `COc1c(C)c(OC(=O)c2c(C)c(C)c(OC(=O)C3=C(C)[C@@](C)(O)[C@@]4(O)Oc5c(C)c(OC)c(C(=O)Oc6c(C)c(C)c(C(=O)O)c(OC)c6C)c(C)c5C[C@@]4(C)C3=O)c(C)c2OC)c(C)c(C)c1C(=O)O`, the pIC50 (usually the IC50 on a negative log10 scale, so that one unit is a factor of ten) in test [7] is less than 3.60.
Regarding `COc1c(C)c(OC(=O)c2ccc(Oc3cccc(C(=O)Oc4c(C)c(C)c(C(=O)Oc5c(C)c(C)c(C(=O)O)c(OC)c5C)c(OC)c4C)c3)cc2)c(C)c(C)c1C(=O)O`, the inhibition in test [1] turned out to be 37%; in test [2] it was 98%; in test [3], 99%; in test [4], 35%; in test [5], 7%; in test [6] it was 9%.
On to `COc1c(C)c(OC(=O)c2c(C)c(C)c(OC[C@@H]3OC(=O)O[C@H]3COc3c(C)c(C)c(C(=O)Oc4c(C)c(C)c(C(=O)O)c(OC)c4C)c(OC)c3C)c(C)c2OC)c(C)c(C)c1C(=O)O`, for which the inhibition in test [1] was found to be 5%; in test [2], 49%; in test [3], 41%; in test [4] it was 17%; in test [5], 2%; in test [6] it was 15%.
Consider `COc1c(C)c(O)c(C)c(C)c1C(=O)Oc1c(C)c(C)c(C(=O)O)c(OC)c1C`, for which the inhibition in test [1] stood at 9%; in test [2], 11%; in test [3], 21%; in test [4], 0%; in test [5], 11%; in test [6] it was 3%.
For the molecule `COc1c(C)c(OC(=O)c2ccc(Oc3cccc(C(=O)Oc4c(C)c(C)c(C(=O)Oc5c(C)c(C)c(C(=O)O)c(OC)c5C)c(OC)c4C)c3C)cc2)c(C)c(C)c1C(=O)O`, the inhibition in test [1] was 40%; in test [2], 91%; in test [3] it was 98%; in test [4], 37%; in test [5] it was 4%; in test [6] it was 15%.
`COc1c(C)c(OC(=O)c2c(C)c(C)c(OCc3cccc(COc4c(C)c(C)c(C(=O)Oc5c(C)c(C)c(C(=O)O)c(OC)c5C)c(OC)c4C)c3Br)c(C)c2OC)c(C)c(C)c1C(=O)O`: the inhibition in test [1] was found to be 38%; in test [2], 57%; in test [3] it was 86%; in test [4] it was 5%; in test [5], 26%; in test [6], 3%.
Consider `COc1c(C)c(OC(=O)c2c(C)c(C)c(OC(=O)c3c(C)cc(O)c(Cc4c(C)c(C(=O)Oc5c(C)c(C)c(C(=O)Oc6c(C)c(C)c(C(=O)O)c(OC)c6C)c(OC)c5C)c(O)c(C)c4O)c3O)c(C)c2OC)c(C)c(C)c1C(=O)O`, for which, in test [7], the pIC50 was less than 3.60.

The record behind these values is ChEMBL document CHEMBL4382236, “Synthesis and biological evaluation of thielocin B1 analogues as protein-protein interaction inhibitors of PAC3 homodimer” (Bioorg Med Chem, 2018).
